Calls of active or inactive are those of the source. No cut-off for these calls is given here.
Key:
[1] = system: Pseudomonas aeruginosa; assay: Bactericidal activity against Pseudomonas aeruginosa PaM02 at 128 ug/ml after 24 hrs by time kill analysis (reference value: 2.322 log10 CFU/ml); format: functional
[2] = system: Pseudomonas aeruginosa; assay: Bactericidal activity against Pseudomonas aeruginosa PaM02 at 128 ug/ml after 16 hrs by time kill analysis (reference value: 2.322 log10 CFU/ml); format: functional
[3] = system: Pseudomonas aeruginosa; assay: Bactericidal activity against Pseudomonas aeruginosa PaM02 at 128 ug/ml after 8 hrs by time kill analysis (reference value: 2.322 log10 CFU/ml); format: functional
[4] = system: Pseudomonas aeruginosa; assay: Bactericidal activity against Pseudomonas aeruginosa PaM02 at 128 ug/ml after 4 hrs by time kill analysis (reference value: 2.322 log10 CFU/ml); format: functional
[5] = system: Pseudomonas aeruginosa; assay: Antimicrobial activity against Pseudomonas aeruginosa PaM02 biofilm at 128 ug/ml after 24 hrs by crystal violet staining-based ELISA reader analysis; format: functional; conditions: PaM02, 24 h
Procedure, shortened: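 Preformed biofilm was grown from 100 µL of 1.0 × 10^7 CFU/ml inoculum for 24 h at 37 °C in polystyrene wells. Planktonic cells were removed and wells rinsed with PBS. Compound at 128 µg/ml final in LB was added for a further 24 h at 37 °C. Biofilm was stained with 1% crystal violet, destained with 95% ethanol and read at 570 nm. Reduction = [(Ac−At)/Ac] × 100 versus LB/DMSO controls.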

[6] = system: Pseudomonas aeruginosa; assay: Antimicrobial activity against Pseudomonas aeruginosa PaM02 assessed as growth inhibition at 0.323 umol/ml by microtitre plate reader analysis; format: functional
Procedure, shortened: (§1)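 Clinical mucoid strain grown overnight in LB broth at 37 °C and diluted with saline to OD600 around 1, then 100-fold. Compound in LB was added to an equal volume of cells, giving a final 5.0 × 10^5 CFU/ml and 128 µg/ml compound. Negative control was LB plus the matching DMSO level, with sterility and no-compound wells. Growth was read as turbidity at 600 nm; tobramycin served as positive control.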

[7] = system: Pseudomonas aeruginosa; assay: Antimicrobial activity against Pseudomonas aeruginosa PaM02 at > 128 ug/ml by microtitre plate reader analysis; format: functional, organism-based; procedure, shortened: as §1
[8] = system: Pseudomonas aeruginosa; assay: Antimicrobial activity against Pseudomonas aeruginosa PaM02 assessed as growth inhibition at 0.315 umol/ml by microtitre plate reader analysis; format: functional; procedure, shortened: as §1
[9] = system: Pseudomonas aeruginosa; assay: Antimicrobial activity against Pseudomonas aeruginosa PaM02 assessed as growth inhibition at 0.245 umol/ml by microtitre plate reader analysis; format: functional; procedure, shortened: as §1
[10] = system: Pseudomonas aeruginosa; assay: Antimicrobial activity against Pseudomonas aeruginosa PaM02 assessed as growth inhibition at 0.008 umol/ml by microtitre plate reader analysis; format: functional; procedure, shortened: as §1
[11] = system: Pseudomonas aeruginosa; assay: Inhibition of biofilm formation of Pseudomonas aeruginosa PaM02 at 128 ug/ml after 24 hrs by crystal violet staining-based ELISA reader analysis; format: functional; conditions: PaM02, 24 h
Procedure, shortened: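 Prevention assay: compound at 128 µg/ml final in LB was incubated in polystyrene wells overnight at 4 °C, aspirated, and wells washed with PBS. Wells were seeded with 100 µL of 1.0 × 10^7 CFU/ml inoculum and incubated 24 h at 37 °C. Biofilm was stained with 1% crystal violet, destained with 95% ethanol and read at 570 nm. Inhibition = [(Ac−At)/Ac] × 100 versus LB-preincubated controls.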

C=C(CO[C@@H]1O[C@H](CO)[C@@H](O)[C@H](O)[C@H]1O)[C@@H]1Oc2ccc(C(C)=O)cc2[C@@H]1O
Activity [1]: 1.881 log10CFU/ml
Activity [2]: 1.927 log10CFU/ml
Activity [3]: 1.974 log10CFU/ml
Activity [4]: 2.136 log10CFU/ml
inhibition at 128 µg/mL [5]: 16%
growth inhibition (GI) [6]: 17%

COc1cc(/C=C/c2ccc(O[C@@H]3O[C@H](COC(=O)CC(=O)O)[C@@H](O)[C@H](O)[C@H]3O)cc2)oc(=O)c1
Activity [7]: inactive

COc1cc(/C=C/c2ccc(O[C@@H]3O[C@H](CO)[C@@H](O)[C@H](O)[C@H]3O)cc2)oc(=O)c1
Activity [1]: 1.045 log10CFU/ml
Activity [2]: 1.055 log10CFU/ml
Activity [3]: 1.103 log10CFU/ml
Activity [4]: 1.157 log10CFU/ml
growth inhibition (GI) [8]: 53%

O=C(/C=C/c1ccc(O)c(O)c1)O[C@@H]1C[C@](O)(C(=O)O)C[C@@H](OC(=O)/C=C/c2ccc(O)c(O)c2)[C@H]1O
Activity [7]: inactive

COc1cc(/C=C/c2ccc(O[C@@H]3O[C@H](COC(=O)CC(C)(O)CC(=O)O)[C@@H](O)[C@H](O)[C@H]3O)cc2)oc(=O)c1 (some centres undefined)
Activity [7]: inactive

COc1cc(=O)oc([C@H]2[C@H](c3ccc(O[C@@H]4O[C@H](CO)[C@@H](O)[C@H](O)[C@H]4O)cc3)[C@H](c3cc(OC)cc(=O)o3)[C@H]2c2ccc(O[C@@H]3O[C@H](CO)[C@@H](O)[C@H](O)[C@H]3O)cc2)c1
Activity [7]: inactive

COc1cc2c(c(O[C@@H]3O[C@H](CO)[C@@H](O)[C@H](O)[C@H]3O)c1)C(=O)OC2
Activity [7]: inactive

O=C1OCc2cc(O)cc(O[C@@H]3O[C@H](CO)[C@@H](O)[C@H](O)[C@H]3O)c21
Activity [7]: inactive

COc1cc([C@H]2Oc3c(OC)cc(CCCO)cc3[C@@H]2CO)ccc1O[C@@H]1O[C@H](CO)[C@@H](O)[C@H](O)[C@H]1O
Activity [1]: 1.765 log10CFU/ml
Activity [2]: 1.811 log10CFU/ml
Activity [3]: 1.858 log10CFU/ml
Activity [4]: 2.043 log10CFU/ml
growth inhibition (GI) [9]: 21%

C=C(CO)[C@@H]1Oc2ccc(C(C)=O)cc2[C@@H]1O[C@@H]1O[C@H](CO)[C@@H](O)[C@H](O)[C@H]1O
Activity [7]: inactive
inhibition at 128 µg/mL [5]: 9%

COc1cc2c(c(O[C@@H]3O[C@H](COC(=O)CC(=O)O)[C@@H](O)[C@H](O)[C@H]3O)c1)C(=O)OC2
Activity [7]: inactive
inhibition at 128 µg/mL [5]: 27%

NC[C@H]1O[C@H](O[C@H]2[C@H](O)[C@@H](O[C@H]3O[C@H](CO)[C@@H](O)[C@H](N)[C@H]3O)[C@H](N)C[C@@H]2N)[C@H](N)C[C@@H]1O [TOBRAMYCIN]
growth inhibition (GI) [10]: 100%

O=C(/C=C/c1ccc(O)c(O)c1)O[C@@H]1C[C@](O)(C(=O)O)C[C@@H](O)[C@H]1O [CHLOROGENIC ACID]
inhibition at 128 µg/mL [11]: 45%
Activity [7]: inactive
